# Measurements collected from several papers.
# Protocols differ between the studies behind these lines.
# Target: Receptor tyrosine-protein kinase erbB-4 (ERBB4, Homo sapiens, UniProt Q15303)
Compound,assay,setting,remaining binding [%]
COc1cnc(Nc2cccc(S(N)(=O)=O)c2)nc1N1CCN(c2ccccc2)C(=O)C1,"binding, competition with immobilised ligand",1 µM,100
CC1CCCN1c1nccc(-c2cnn3ncccc23)n1 (stereo not shown),binding,1 µM,98
CCN1CCN(Cc2ccc(C(=O)Nc3ccc(C)c(Oc4ccc5c(c4)CC(=O)N5)c3)cc2C(F)(F)F)CC1,"binding, competition with immobilised ligand",1 µM,100
CCCCN(CCCC)C(=O)CN1C[C@@H](c2cc(OC)c3c(c2)OCO3)[C@H](C(=O)O)[C@H]1CC(C)(C)CCC,"cell-free assay, competition with immobilised ligand",1 µM,95
O=C(Nc1c[nH]nc1C(=O)NC1CCNCC1)c1cc(F)cc(F)c1,"binding, competition with immobilised ligand",1 µM,100
COc1ccc2c(c1)O[C@@H](c1ccc(OC)c(OC)c1)C[C@H]2NC(=O)C1(c2ccc3c(c2)OC(F)(F)O3)CC1,"cell-free assay, competition with immobilised ligand",1 µM,90
N#Cc1ccccc1CSc1nnc2c(n1)[nH]c1ccccc12,"binding, competition with immobilised ligand",10 µM,74
CN(c1nccc(-c2cnn3ncccc23)n1)C1CC1,binding,1 µM,100
O=C(c1ccc(Nc2ncc(Cl)c(-c3cc4ccccc4s3)n2)cc1)N1CCC(N2CCCC2)CC1,"binding, competition with immobilised ligand",1 µM,98
Nc1c(C(=O)NCc2ccc(C(=O)NCCCC3CCCCC3)cc2)cnn1-c1ccccc1,"cell-free assay, competition with immobilised ligand",0.1 µM,89
COc1cnc(Nc2cccc(S(N)(=O)=O)c2)nc1N1CCN(c2ccccc2)CC1,"binding, competition with immobilised ligand",1 µM,86
C[C@H]1CCN(c2nccc(-c3cnn4ncccc34)n2)C1,binding,1 µM,81
O=C(NCCCN1CCOCC1)c1ccc(Nc2nccc(-c3cc4ccccc4s3)n2)cc1,"binding, competition with immobilised ligand",1 µM,86
O=C(N[C@H]1CCCCC/C=C\C2C[C@@]2(C(=O)O)NC(=O)[C@@H]2C[C@@H](Oc3ccncc3)CN2C1=O)OC1CCCC1 (stereo partly shown),"binding, competition with immobilised ligand",1 µM,100
F[C@@H]1CCN(c2nccc(-c3cnn4ncccc34)n2)C1,binding,1 µM,82
Cc1cnc(Nc2ccc(C(=O)N3CCC(N4CCCC4)CC3)cc2)nc1-c1cc2ccccc2s1,"binding, competition with immobilised ligand",1 µM,84
COc1cccc(CNC(=O)c2nc3scc(COCc4ccc(C(=O)O)cc4)c3c(=O)[nH]2)c1,"cell-free assay, competition with immobilised ligand",1 µM,86.1
C=CC(=O)N1CCC(C(=O)NCC(=O)N2CCN(c3nc(-c4cnc(N)nc4C(F)F)nc(N4CCOCC4)n3)CC2)CC1,"binding, competition with immobilised ligand",1 µM,100
c1cnn2ncc(-c3ccnc(N4CCC45COC5)n3)c2c1,binding,1 µM,76
CCC(=N\O)/C(C)=C/c1ccc(F)cc1,"cell-free assay, competition with immobilised ligand",1 µM,66
N[C@@H]1CCN(c2nccc(-c3cnn4ncccc34)n2)C1,binding,1 µM,100
COc1ccc2c(O[C@@H]3C[C@H]4C(=O)N[C@]5(C(=O)O)CC5/C=C\CCCCC[C@H](NC(=O)OC5CCCC5)C(=O)N4C3)cc(-c3csc(NC(=O)C(C)C)n3)nc2c1C (stereo partly shown),"cell-free assay, competition with immobilised ligand",1 µM,100
